Measurements taken from ChEMBL document CHEMBL1127551, “(6,7-Diaryldihydropyrrolizin-5-yl)acetic acids, a novel class of potent dual inhibitors of both cyclooxygenase and 5-lipoxygenase” (J Med Chem, 1994).

Assays:
[1] = target: T1, Arachidonate 5-lipoxygenase (Bos taurus, UniProt Q9BEG3); assay: Inhibition of 5-lipoxygenase in bovine PMNL cell assay.; type: cell-based
T1 sequence (Q9BEG3 whole entry): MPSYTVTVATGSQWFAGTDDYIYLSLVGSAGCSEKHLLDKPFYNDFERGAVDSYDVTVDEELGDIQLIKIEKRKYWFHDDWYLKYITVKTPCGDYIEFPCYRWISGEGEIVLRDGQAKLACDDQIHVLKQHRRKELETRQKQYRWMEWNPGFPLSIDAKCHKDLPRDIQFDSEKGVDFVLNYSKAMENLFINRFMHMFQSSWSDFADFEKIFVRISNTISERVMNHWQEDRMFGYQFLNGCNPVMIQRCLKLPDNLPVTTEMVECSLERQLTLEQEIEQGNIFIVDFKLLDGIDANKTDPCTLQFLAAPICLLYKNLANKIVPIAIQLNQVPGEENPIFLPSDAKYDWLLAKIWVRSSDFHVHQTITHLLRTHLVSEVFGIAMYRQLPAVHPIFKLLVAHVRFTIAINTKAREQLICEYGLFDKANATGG
In short: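 Intact polymorphonuclear leukocytes isolated from fresh bovine blood by ficoll gradient centrifugation. Cells incubated with test compound, then stimulated with Ca-ionophore A 23187. IC50 taken as the average of at least two determinations.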

Cyclooxygenase = target: T2, Cyclooxygenase (Bos taurus, UniProt O62664+O62698); assay: Inhibition of Prostaglandin G/H synthase in bovine thrombocyte intact cell assay.
T2 sequence (O62664 whole entry): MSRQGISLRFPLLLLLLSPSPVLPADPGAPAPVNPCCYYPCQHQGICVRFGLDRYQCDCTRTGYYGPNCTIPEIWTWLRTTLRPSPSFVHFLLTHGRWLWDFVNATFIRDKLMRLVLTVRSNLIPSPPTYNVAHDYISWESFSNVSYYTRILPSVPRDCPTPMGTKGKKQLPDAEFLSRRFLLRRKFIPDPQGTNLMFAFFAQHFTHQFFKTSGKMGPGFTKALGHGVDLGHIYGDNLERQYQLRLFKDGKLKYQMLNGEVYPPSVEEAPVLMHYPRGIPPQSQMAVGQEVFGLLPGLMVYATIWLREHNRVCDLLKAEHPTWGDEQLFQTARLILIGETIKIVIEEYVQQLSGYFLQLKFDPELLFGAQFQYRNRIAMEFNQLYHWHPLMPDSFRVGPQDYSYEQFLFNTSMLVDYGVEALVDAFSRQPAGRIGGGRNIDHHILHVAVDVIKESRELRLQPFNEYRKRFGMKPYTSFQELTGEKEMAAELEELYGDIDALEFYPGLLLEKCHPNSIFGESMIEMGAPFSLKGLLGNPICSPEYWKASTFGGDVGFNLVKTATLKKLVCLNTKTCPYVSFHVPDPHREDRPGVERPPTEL
T2 sequence (O62698 whole entry): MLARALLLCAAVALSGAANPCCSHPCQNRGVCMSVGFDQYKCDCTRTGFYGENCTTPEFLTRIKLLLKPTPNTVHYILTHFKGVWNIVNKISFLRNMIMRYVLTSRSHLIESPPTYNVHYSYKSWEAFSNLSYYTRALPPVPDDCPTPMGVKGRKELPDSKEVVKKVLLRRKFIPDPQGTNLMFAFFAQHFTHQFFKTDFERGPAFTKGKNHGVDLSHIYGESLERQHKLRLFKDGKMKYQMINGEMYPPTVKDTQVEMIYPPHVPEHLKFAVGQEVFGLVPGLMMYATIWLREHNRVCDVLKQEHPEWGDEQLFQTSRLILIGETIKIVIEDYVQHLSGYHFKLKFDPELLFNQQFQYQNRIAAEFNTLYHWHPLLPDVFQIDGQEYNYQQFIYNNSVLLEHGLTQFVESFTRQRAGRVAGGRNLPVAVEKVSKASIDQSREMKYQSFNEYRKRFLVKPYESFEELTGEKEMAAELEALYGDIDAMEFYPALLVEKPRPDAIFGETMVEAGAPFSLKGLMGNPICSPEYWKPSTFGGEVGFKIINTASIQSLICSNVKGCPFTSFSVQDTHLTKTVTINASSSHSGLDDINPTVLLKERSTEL
In short: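 Intact thrombocytes isolated from fresh bovine blood by ficoll gradient centrifugation. Cells incubated with test compound, then stimulated with Ca-ionophore A 23187. IC50 taken as the average of at least two determinations.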

[2] = target: T3, Polyunsaturated fatty acid 5-lipoxygenase (Homo sapiens, UniProt P09917); assay: Inhibition of human 5-lipoxygenase in human cells; type: cell-based
T3 sequence (P09917 whole entry): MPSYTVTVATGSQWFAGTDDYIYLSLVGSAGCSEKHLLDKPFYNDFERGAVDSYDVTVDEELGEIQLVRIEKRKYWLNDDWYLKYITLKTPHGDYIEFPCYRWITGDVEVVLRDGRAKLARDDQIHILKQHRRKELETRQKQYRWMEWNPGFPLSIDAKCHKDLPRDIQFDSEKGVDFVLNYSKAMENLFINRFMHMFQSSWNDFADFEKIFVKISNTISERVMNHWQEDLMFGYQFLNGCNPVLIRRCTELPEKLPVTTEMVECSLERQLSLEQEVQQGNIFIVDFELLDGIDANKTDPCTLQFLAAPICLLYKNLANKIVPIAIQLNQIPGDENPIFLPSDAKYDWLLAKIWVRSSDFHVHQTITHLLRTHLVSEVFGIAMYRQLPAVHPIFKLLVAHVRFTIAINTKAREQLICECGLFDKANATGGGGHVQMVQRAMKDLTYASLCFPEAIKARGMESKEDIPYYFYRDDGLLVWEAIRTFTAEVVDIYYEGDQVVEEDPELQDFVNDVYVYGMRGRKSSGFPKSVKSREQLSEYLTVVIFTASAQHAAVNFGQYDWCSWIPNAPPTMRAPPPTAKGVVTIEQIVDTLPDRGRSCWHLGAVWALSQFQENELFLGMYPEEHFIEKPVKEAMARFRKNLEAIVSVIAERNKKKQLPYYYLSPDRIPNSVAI
In short: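 Intact PMNL isolated by Ficoll gradient centrifugation from fresh human blood; cells incubated with test compound, then stimulated with Ca-ionophore A 23187; 5-LO inhibition expressed as IC50.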

SMILES | IC50 [1] | IC50 (Cyclooxygenase) | IC50 [2]
CC1(C)Cc2c(-c3ccccc3)c(-c3ccc(N)cc3)c(CC(=O)O)n2C1 | 6000 nM | 1 µM | 
CC(=O)Nc1ccc(-c2c(-c3ccccc3)c3n(c2CC(=O)O)CC(C)(C)C3)cc1 | 10000 nM | 0.8 µM | 
CC1(C)Cc2c(-c3ccccc3)c(-c3ccc(F)cc3)c(CC(=O)O)n2C1 | > 10000 nM | 3.2 µM | 
CC1(C)Cc2c(-c3ccccc3)c(-c3ccc(Cl)c(Cl)c3)c(CC(=O)O)n2C1 | 1700 nM | 4.5 µM | 
CC1(C)Cc2c(-c3ccccc3)c(-c3ccc(Cl)c(Cl)c3Cl)c(CC(=O)O)n2C1 | 1800 nM | 12 µM | 
CC1(C)Cc2c(-c3ccccc3)c(-c3ccccc3)c(CC(=O)O)n2C1 | 4000 nM | 0.1 µM | 
CC1(C)Cc2c(-c3ccccc3)c(-c3ccc(O)cc3)c(CC(=O)O)n2C1 | 7700 nM | 1.6 µM | 
CC1(C)Cc2c(-c3ccccc3)c(-c3cc(Cl)ccc3Cl)c(CC(=O)O)n2C1 | 4300 nM | 12 µM | 
CC1(C)Cc2c(-c3ccccc3)c(-c3ccc(Cl)cc3Cl)c(CC(=O)O)n2C1 | 2100 nM | 18 µM | 
CC1(C)Cc2c(-c3ccccc3)c(-c3ccccc3Cl)c(CC(=O)O)n2C1 | 4400 nM | 61 µM | 
CC1(C)Cc2c(-c3ccc(Cl)cc3)c(-c3ccccc3)c(CC(=O)O)n2C1 | 5200 nM | 3.4 µM | 

Continued by falling IC50 [1], values first:

IC50 [1] | IC50 (Cyclooxygenase) | IC50 [2] | SMILES
1700 nM | 3.6 µM |  | CC1(C)Cc2c(-c3ccccc3)c(-c3cccc(Cl)c3)c(CC(=O)O)n2C1
1600 nM | 2 µM |  | O=C(O)Cc1c(-c2ccc(Cl)cc2)c(-c2ccccc2)c2n1CCC2
1600 nM | 2 µM |  | CC1(C)Cc2c(-c3ccccc3)c(-c3ccc(Oc4ccccc4)cc3)c(CC(=O)O)n2C1
1500 nM | 0.03 µM |  | CC1(C)Cc2c(-c3ccccc3)c(-c3ccc([N+](=O)[O-])cc3)c(CC(=O)O)n2C1
240 nM | 0.1 µM |  | COc1ccc(-c2c(-c3ccccc3)c3n(c2CC(=O)O)CC(C)(C)C3)cc1
180 nM | 20 µM |  | CC1(C)Cc2c(-c3ccccc3)c(-c3ccc(C(C)(C)C)cc3)c(CC(=O)O)n2C1
180 nM | 0.21 µM | 230 nM | CC1(C)Cc2c(-c3ccccc3)c(-c3ccc(Cl)cc3)c(CC(=O)O)n2C1 [LICOFELONE]
